# Data published in ChEMBL document CHEMBL3351752, “Discovery and in vivo evaluation of alcohol-containing benzothiazoles as potent dual-targeting bacterial DNA supercoiling inhibitors” (Bioorg Med Chem Lett, 2014).
# Calls of active or inactive are those of the source. No cut-off for these calls is given here.
# Columns and labels:
# Staphylococcus aureus [1] = experiment: Antimicrobial activity against methicillin-sensitive Staphylococcus aureus infected in neutropenic mouse assessed as log reduction in colony forming units at 100 mg/kg, iv administered at 2, 4 and 6 hrs post-inoculation measured 24 hrs post infection relative to control; assay type: functional
# Staphylococcus aureus [2] = experiment: Antibacterial activity against Staphylococcus aureus ATCC 29213 assessed as growth inhibition; assay type: functional
# Streptococcus pyogenes [3] = experiment: Antibacterial activity against Streptococcus pyogenes 51339 assessed as growth inhibition; assay type: functional
# Haemophilus influenzae = experiment: Antibacterial activity against Haemophilus influenzae 49247 assessed as growth inhibition; assay type: functional
# Staphylococcus aureus [4] = experiment: Antimicrobial activity against Staphylococcus aureus harboring GyrB T173N mutant assessed as growth inhibition; assay type: functional
# Streptococcus pyogenes [5] = experiment: Antimicrobial activity against Streptococcus pyogenes harboring ParE A53S mutant assessed as growth inhibition; assay type: functional
# Staphylococcus aureus [6] = experiment: Antibacterial activity against Staphylococcus aureus ATCC 29213 assessed as growth inhibition in presence of 50% horse serum; assay type: functional
# Staphylococcus aureus [7] = experiment: Ratio of MIC for Staphylococcus aureus ATCC 29213 assessed as growth inhibition in presence of 50% horse serum to MIC for Staphylococcus aureus ATCC 29213 assessed as growth inhibition; assay type: functional
# Staphylococcus aureus [8] = experiment: Antimicrobial activity against methicillin-sensitive Staphylococcus aureus infected in neutropenic mouse assessed as reduction in colony forming units administered iv at 2, 4 and 6 hrs post-inoculation measured 24 hrs post infection relative to control; assay type: functional, organism-based
# Staphylococcus aureus [9] = experiment: Antimicrobial activity against methicillin-sensitive Staphylococcus aureus infected in neutropenic mouse assessed as log reduction in colony forming units at 30 mg/kg, iv administered at 2, 4 and 6 hrs post-inoculation measured 24 hrs post infection relative to control; assay type: functional
# Staphylococcus aureus [10] = experiment: Antimicrobial activity against methicillin-sensitive Staphylococcus aureus infected in neutropenic mouse assessed as log reduction in colony forming units at 30 mg/kg, iv administered as single dose measured 24 hrs post infection relative to control; assay type: functional, organism-based; design: dose 30 mg/kg
# In short: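 Thigh infection in neutropenic female CD-1 mice (18–22 g), made neutropenic with ip cyclophosphamide (150 mg/kg day −4, 100 mg/kg day −1). Thighs inoculated with about 2 × 10^5 CFU of MSSA S. aureus ATCC 19636 from fresh overnight culture. Single iv dose at 30 mg/kg. Thighs harvested at 24 h, homogenized in saline on ice, serial dilutions plated on charcoal plates, colonies counted; log CFU reduction taken versus matched controls.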
# Staphylococcus aureus [11] = experiment: Antimicrobial activity against Staphylococcus aureus ATCC 19636 infected in neutropenic mouse assessed as reduction in colony forming units at 30 mg/kg, iv administered as single dose measured 24 hrs post infection relative to control; assay type: functional, organism-based; design: dose 30 mg/kg
# Staphylococcus aureus [12] = experiment: Inhibition of Staphylococcus aureus DNA gyrase ATPase subunit GyrA2/GyrB2 after 60 mins by malachite green staining assay
# [13] = Fraction unbound in mouse plasma by ultracentrifugation; assay type: ADME, cell-free
# In short: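 Compound at 10 µM (1% DMSO) was equilibrated in neat plasma at 37 °C for 60 min. Duplicate aliquots were ultracentrifuged at 250,000g for 4.2 h at 37 °C. Free compound in the plasma-water supernatant was compared with uncentrifuged samples incubated alike. Uncentrifuged samples kept at 20 °C checked degradation, and diltiazem served as stability control. Analysis was by LCMS.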
# Staphylococcus aureus [14] = experiment: Antimicrobial activity against Staphylococcus aureus ATCC 19636 infected in neutropenic mouse assessed as reduction in colony forming units at 25 mg/kg, iv administered as single dose measured 24 hrs post infection relative to control; assay type: functional, organism-based; design: dose 25 mg/kg
# Staphylococcus aureus [15] = experiment: Antimicrobial activity against Staphylococcus aureus ATCC 19636 infected in neutropenic mouse assessed as reduction in colony forming units at 100 mg/kg, po administered as single dose measured 24 hrs post infection relative to control; assay type: functional, organism-based; design: dose 100 mg/kg
SMILES,MIC (Staphylococcus aureus [2]) [µg/mL],MIC (Streptococcus pyogenes [3]) [µg/mL],MIC (Haemophilus influenzae) [µg/mL],MIC (Staphylococcus aureus [6]) [µg/mL],inhibitory concentration (Staphylococcus aureus [12]) [µg/mL],fraction unbound [13],other results
CCNC(=O)Nc1nc2cc(-c3cnc(N4CCC(CC)(C(=O)O)CC4)nc3)cc(-c3ccccn3)c2s1,0.06,0.06,4,4,–,–,FC (Staphylococcus aureus [1]): 4; MIC (Staphylococcus aureus [4]): 0.25 µg/mL; MIC (Streptococcus pyogenes [5]): 0.5 µg/mL; Ratio (Staphylococcus aureus [7]): 64; Activity (Staphylococcus aureus [8]): Dose-dependent effect; FC (Staphylococcus aureus [9]): <3
CCNC(=O)Nc1nc2cc(-c3cnc(CO)nc3)cc(-c3ccccn3)c2s1,0.03,0.06,0.25,0.06,–,–,MIC (Staphylococcus aureus [4]): 0.25 µg/mL; MIC (Streptococcus pyogenes [5]): 0.5 µg/mL; Ratio (Staphylococcus aureus [7]): 2
CN[C@H](CC(C)C)C(=O)N[C@H]1C(=O)N[C@@H](CC(N)=O)C(=O)N[C@H]2C(=O)N[C@H]3C(=O)N[C@H](C(=O)N[C@H](C(=O)O)c4cc(O)cc(O)c4-c4cc3ccc4O)[C@H](O)c3ccc(c(Cl)c3)Oc3cc2cc(c3O[C@@H]2O[C@H](CO)[C@@H](O)[C@H](O)[C@H]2O[C@H]2C[C@](C)(N)[C@H](O)[C@H](C)O2)Oc2ccc(cc2Cl)[C@H]1O,–,–,–,–,–,–,Activity (Staphylococcus aureus [10]): Active
CCNC(=O)Nc1nc2cc(-c3cnc(N4CCC(CC)(C(=O)O)CC4)nc3)cc(/C=N/OC)c2s1,0.12,–,–,–,–,–,FC (Staphylococcus aureus [1]): 4; Activity (Staphylococcus aureus [8]): Dose-dependent effect; FC (Staphylococcus aureus [9]): <3
CO[C@@H]1[C@@H](OC(N)=O)[C@@H](O)[C@H](Oc2ccc3c(O)c(NC(=O)c4ccc(O)c(CC=C(C)C)c4)c(=O)oc3c2C)OC1(C)C,–,–,–,–,–,–,Activity (Staphylococcus aureus [11]): Active
CCNC(=O)Nc1nc2cc(-c3cnc(C(C)O)nc3)cc(-c3ccccn3)c2s1 (stereo not drawn),0.03,0.06,0.5,0.12,–,–,MIC (Staphylococcus aureus [4]): 0.25 µg/mL; MIC (Streptococcus pyogenes [5]): 1 µg/mL; Ratio (Staphylococcus aureus [7]): 4
CCNC(=O)Nc1nc2cc(-c3cnc(C(C)(C)O)nc3)cc(-c3cc(CN4CC(C)(O)C4)ccn3)c2s1,0.5,0.12,4,0.5,0.011,0.223,–
CCNC(=O)Nc1nc2cc(-c3cnc(C(C)(C)O)nc3)cc(-c3cc(CN4CCC(F)(F)C4)ccn3)c2s1,0.06,0.03,> 16,0.25,0.007,0.041,–
CCNC(=O)Nc1nc2cc(-c3cnc(C(C)(C)O)nc3)cc(-c3cc(CN4CC(OC)C4)ccn3)c2s1,0.12,0.12,2,0.25,0.011,0.11,–
CCNC(=O)Nc1nc2cc(-c3cnc(C(C)(C)O)nc3)cc(-c3cc(CN4CCCC4)ccn3)c2s1,0.5,0.5,4,0.5,0.012,0.067,–
CCNC(=O)Nc1nc2cc(-c3cnc(C(C)(C)O)nc3)cc(-c3cc(CN4CC[C@@H](O)C4)ccn3)c2s1,0.5,0.25,4,0.5,0.007,0.194,–
CC(=O)NC[C@H]1CN(c2ccc(N3CCOCC3)c(F)c2)C(=O)O1,–,–,–,–,–,–,Activity (Staphylococcus aureus [14]): Active
CCNC(=O)Nc1nc2cc(-c3cnc(C(C)(C)O)nc3)cc(-c3ccccn3)c2s1,0.06,0.12,1,0.25,0.006,0.051,MIC (Staphylococcus aureus [4]): 0.25 µg/mL; MIC (Streptococcus pyogenes [5]): 1 µg/mL; Ratio (Staphylococcus aureus [7]): 4; Activity (Staphylococcus aureus [11]): Active; Activity (Staphylococcus aureus [15]): Active
CCNC(=O)Nc1nc2cc(-c3cnc(C(C)(C)O)nc3)cc(-c3cc(CNC4CC4)ccn3)c2s1,0.12,0.12,2,0.25,0.006,0.056,–
